Test results: publication PMC6068850 (World Journal of Hepatology, 2018)
Values after ≈ are worked out from the molar mass of the structure shown.

How the values were obtained:
malondialdehyde (MDA) = experiment: Assay of lipid peroxidation products in liver; format: in vivo, Wistar rats; settings: 21 d oral, treated groups vs INH-treated group
Summary of the method: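 Hepatic lipid peroxidation was measured as thiobarbituric-acid-reactive MDA (Ohkawa method). 1,1,3,3-tetraethoxypropane was the standard, and results were expressed as micromoles per gram of tissue. Livers came from male Wistar rats (6/group) given oral suspensions in 1% sodium CMC for 21 d, INH 150 mg/kg/day, test compounds equimolar. Mean ± SEM; one-way ANOVA/Dunnett versus the INH group.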

[1] = tested on: superoxide dismutase (SOD); experiment: Liver superoxide dismutase activity, hepatoprotective study; format: in vivo, Wistar rats; settings: 21 d oral; for Level of SOD re-established: dose equimolar to INH 150 mg/kg/day
[2] = tested on: aspartate aminotransferase (AST); experiment: Estimation of serum aspartate aminotransferase; format: in vivo, Wistar rats; settings: 21 d oral, mean ± SEM
Summary of the method: (§1)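 Serum aminotransferases were measured colorimetrically with commercial kits (Reitman–Frankel method). Male Wistar rats (6/group) were dosed orally for 21 d in 1% sodium CMC, INH 150 mg/kg/day, test compounds equimolar. Blood was drawn retrobulbarly after an overnight fast on day 22. Mean ± SEM; one-way ANOVA with Dunnett's test versus the INH group.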

rat liver = experiment: Histopathological analysis of rat liver; format: in vivo, Wistar rats; settings: H&E-stained liver sections, 21 d oral
Summary of the method: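 Male Wistar rats (180-200 g), acclimatized 1 wk at 24 ± 1 °C, 45%-55% humidity, 12:12 h light/dark; 8 groups of 6. Oral dosing for 21 d as a suspension in 1% sodium CMC, with doses equimolar to the parent drug. On day 22, rats were fasted overnight, bled and sacrificed. Liver was washed in ice-cold saline, fixed in 10% formalin, sectioned, H&E-stained and photographed under light microscopy.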

Aqueous solubility = format: physicochemical; settings: aqueous (water)
[3] = tested on: alanine aminotransferase (ALT); experiment: Estimation of serum alanine aminotransferase; format: in vivo, Wistar rats; settings: 21 d oral, mean ± SEM
Summary of the method: as §1

[4] = tested on: glutathione peroxidase (GSHPx); experiment: Liver glutathione peroxidase, hepatoprotective study; format: in vivo, Wistar rats; settings: 21 d oral; for Level of GSHPx re-established: dose equimolar to INH 150 mg/kg/day
[5] = In vitro release in rat stomach homogenates; format: in vitro ADME; settings: till 3 h
Summary of the method: (§2)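 Incubations in rat stomach homogenate ran up to 3 h; those in intestinal homogenate ran up to 6 h. Intact prodrug and released INH were quantified simultaneously by validated reverse-phase C18 HPLC using prodrug-specific mobile phases at 1 mL/min with UV detection. Percent hydrolysed and INH released came from calibration curves. Rate constants, half-lives and kinetic order were calculated; samples were run in triplicate.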

[6] = In vitro stability in HCl buffer; format: physicochemical; settings: 0.05 mol/L HCl, 37 °C, till 3 h, HPLC
Summary of the method: (§3)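 5 mL aliquots were replaced with fresh buffer at 0, 15, 30, 45, 60 min, then every 30 min to 3 h (HCl) or 6 h (phosphate). Analysed by reverse-phase C18 HPLC against 10-100 μg/mL calibration curves; triplicate.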

Wistar rats = experiment: Evaluation of hepatoprotective potential; format: in vivo; settings: male Wistar rats, 21 d oral
Summary of the method: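 Male Wistar rats (180-200 g), acclimatized 1 wk, randomized into 8 groups of 6. Oral suspensions in 1% sodium CMC for 21 d: INH 150 mg/kg/day, prodrugs and physical mixtures equimolar to INH, saline control. On day 22, rats were fasted overnight, bled retrobulbarly and sacrificed. Endpoints: serum ALT/AST, TG, cholesterol; liver SOD, GSHPx, MDA; blinded H&E histology.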

[7] = In vitro release kinetics in rat intestinal homogenates; format: in vitro ADME; settings: for % Prodrug hydrolysed / K ± SD (hydrolysis rate constant): rat intestinal homogenates; for % Prodrug hydrolysed: over 6 h; for K ± SD (hydrolysis rate constant): first-order kinetics, average of three readings; for half-life: rat, intestinal homogenates
Summary of the method: as §2

[8] = In vitro stability in phosphate buffer; format: physicochemical; settings: 0.05 mol/L phosphate buffer, 37 °C, till 6 h, HPLC
Summary of the method: as §3

[9] = In vivo release studies after oral administration of NI; set-up: species or system Wistar rats
Summary of the method: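 Male Wistar rats were fasted 24 h and housed individually in metabolic cages. They received an oral suspension of test compound in 1.0 mL saline, 309 mg/kg (equimolar to INH). EDTA blood was collected at 0 min, every 15 min for 1 h, every 2 h to 10 h, and at 24 h. Samples were spun 5000 rpm at 0-5 °C, methanol-precipitated and analysed by HPLC. Urine and faeces were pooled over 24 h.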

| solubility (Aqueous solubility) | Release of INH in stomach homogenates [5] | Stability in HCl buffer, pH 1.2 [6] | % Prodrug hydrolysed [7] | K ± SD (hydrolysis rate constant) [7] | half-life [7] | Stability in phosphate buffer, pH 7.4 [8] | Compound | Effect on MDA level (in words) (malondialdehyde (MDA)) | AST level [2] | Liver histopathology findings (rat liver) | ALT level [3] | Level of SOD re-established [1] | Hepatoprotective potential assessment (overall) (Wistar rats) | Level of GSHPx re-established [4] | also measured |
| --- | --- | --- | --- | --- | --- | --- | --- | --- | --- | --- | --- | --- | --- | --- | --- |
| 135 mg/mL (≈ 984 mM) |  |  |  |  |  |  | NNC(=O)c1ccncc1 [INH, isoniazid, reference compound] | significantly higher | 148 ± 7.60 U/L | all these pathological changes were noticed | 144 ± 7.70 U/L |  |  |  | Effect on level of SOD (in words) [1]: significantly lower; Effect on level of GSHPx (in words) [4]: significantly lower |
| 94 mg/mL (≈ 333 mM) | Negligible | Stable | 70.11% | 0.0033 min⁻¹ | 3.62 h | Stable | CC(S)C(=O)NCC(=O)NNC(=O)c1ccncc1 (stereo not shown) [MGI, 2-Mercapto-N-{2-oxo-2-[N’-(pyridine-4-carbonyl)-hydrazino]-ethyl}-propionamide] | better compared to that achieved with MI |  | minimal inflammation, with minimal portal triaditis and mild dilation of blood sinusoids |  | 71.98% | moderate effects | 91.83% |  |
| 114 mg/mL (≈ 425 mM) | Negligible | Stable | 86.55% | 0.0051 min⁻¹ | 3.02 h | Stable | CSCCC(N)C(=O)NNC(=O)c1ccncc1 (stereo not shown) [MI, Isonicotinic acid N’-(2-amino-4-methylsulfanyl-butyryl)-hydrazide] |  |  | minimal inflammation, with minimal portal triaditis and mild dilation of blood sinusoids |  | 88.69% | moderate effects | 93.87% |  |
| 104 mg/mL (≈ 368 mM) | Negligible | Stable | 94.93% | 0.0034 min⁻¹ | 3.89 h | Stable | CC(=O)NC(CS)C(=O)NNC(=O)c1ccncc1 (stereo not shown) [NI, N-{1-mercaptomethyl-2-oxo-2-[N’-(pyridine-4-carbonyl)-hydrazino]-ethyl}-acetamide] | better compared to that achieved with MI | 46 ± 7.30 U/L | reversal of such pathology, with no evidence of necrosis, inflammation or fibrosis | 48 ± 4.50 U/L | 93.39% | noteworthy effects | 100% | INH in urine and faeces samples ([9]; 24 h pooled samples): without any presence; Intact NI in urine and faeces samples ([9]; 24 h pooled samples): not observed; Time at which intact NI completely disappeared from blood ([9]; Wistar rats, blood): 7.5 to 9 h; Time from which concentration of intact NI in blood started declining ([9]; Wistar rats, blood): 5.5 to 6.5 h; Time of appearance of intact NI in blood ([9]; Wistar rats, blood): 2 to 2.5 h |
